Consider one molecule from ChEMBL document CHEMBL1765057, “Pyrazolo[4,3-d]pyrimidine bioisostere of roscovitine: evaluation of a novel selective inhibitor of cyclin-dependent kinases with antiproliferative activity” (J Med Chem, 2011).

In experiment [1] the target is Glycogen synthase kinase-3 alpha (Homo sapiens) (UniProt P49840). The experiment can be described thus: Inhibition of human recombinant GSK3A at 10 uM.
Experiment [2] concerns MCF7. The experiment can be described thus: Cell cycle arrest in human MCF7 cells assessed as accumulation at G1 phase after 24 hrs using propidium iodide and BrdU staining by flow cytometry. The format is functional, cell-based. The procedure, abridged: (§1)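 Subconfluent cells treated 24 h at varying concentrations, pulsed with 10 μM BrdU for 30 min at 37 °C, then trypsinized, fixed in ice-cold 70% ethanol and DNA denatured in 2 M HCl. After staining with fluorescein anti-BrdU (1:50), propidium iodide (0.1 mg/mL) and RNase A (0.5 mg/mL), cells were read by flow cytometry with a 488 nm laser.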
(Dividing cells build labelled thymidine or BrdU into new DNA.)

The target in experiment [3] is Cyclin-dependent kinase 7/ cyclin H (Homo sapiens) (UniProt P51946+P50613). Nature of the experiment: Inhibition of human recombinant CDK7/cyclin H/MAT1 at 10 uM. The format is protein-complex assay.
The test system of another experiment is HL-60. Nature of the experiment: Cytotoxicity against human HL60 cells after 72 hrs by fluoroskan ascent microplate reader analysis. The settings on record: HL-60, 72 h. The class given is functional, cell-based. An outline of the steps:
(§2)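 Cells were grown in DMEM with 10% FCS and 4 mM glutamine at 37 °C under CO2, then plated at densities suited to each line. Compounds were added as 3-fold dilutions in triplicate for 72 h.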

Experiment [4] relates to MCF7. Nature of the experiment: Induction of apoptosis in human MCF7 cells at 10 uM after 24 hrs. The class given is functional, cell-based.
The subject of experiment [5] is MCF7. The experiment can be described thus: Cell cycle arrest in human MCF7 cells assessed as reduction of actively replicating DNA level at 80 uM after 24 hrs using propidium iodide and BrdU staining by flow cytometry. The class given is functional, cell-based. An outline of the steps:
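Subconfluent MCF-7 cells were treated for 24 h at a range of concentrations. They were pulse-labelled with 10 μM BrdU for 30 min at 37 °C, then trypsinized and fixed in ice-cold 70% ethanol. DNA was denatured in 2 M HCl and neutralized with borate. Cells were stained with fluorescein anti-BrdU and with propidium iodide plus RNase A, then analysed by flow cytometry at 488 nm.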

The subject of the next experiment is U-266. Nature of the experiment: Cytotoxicity against human U266 cells after 72 hrs by fluoroskan ascent microplate reader analysis. The format is functional, cell-based. The note with it: U-266, 72 h. The procedure, abridged:
as §2

For experiment [6], the system named is RPMI-8226. Nature of the experiment: Cell cycle arrest in human RPMI8226 cells assessed as accumulation at G1 phase after 24 hrs using propidium iodide and BrdU staining by flow cytometry. The class given is functional, cell-based. The procedure, abridged: as §1
Experiment [7] deals with Casein kinase I isoform alpha (Homo sapiens) (UniProt P48729). Nature of the experiment: Inhibition of human recombinant CK1 at 10 uM.
The subject of experiment [8] is RPMI-8226. Nature of the experiment: Cell cycle arrest in human RPMI8226 cells assessed as accumulation at sub-G1 phase after 24 hrs using propidium iodide and BrdU staining by flow cytometry. The format is functional, cell-based. An outline of the steps: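 Asynchronously growing RPMI-8226 multiple myeloma cells were exposed for 24 h. Cells were double-stained with propidium iodide and BrdU and analysed by flow cytometry for G1, S, G2/M and BrdU-positive fractions. The subG1 population was taken as indicative of apoptosis.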

Experiment [9] has as its system RPMI-8226. Nature of the experiment: Induction of apoptosis in human RPMI8226 cells assessed as induction of caspase7 activation at 20 uM after 24 hrs by immunoblot analysis. The settings on record: in the assay text read “by fluorogenic assay” for “by immunoblot analysis”. The class given is functional, cell-based. The procedure, abridged:
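RPMI-8226 cells were treated continuously for 24 h and lysed in CHAPS extraction buffer (pH 7.4) on ice, then clarified, with protein equalized by Bradford. Lysates were incubated 1 h with 100 μM Ac-DEVD-AMC in PIPES/DTT buffer (pH 7.3), with 100 μM Ac-DEVD-CHO added for negative controls. Fluorescence was read at 355/460 nm.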
Background: Immunoblotting shows a protein as a band on a membrane.

Experiment [10] concerns RPMI-8226. The experiment can be described thus: Induction of apoptosis in human RPMI8226 cells assessed as induction of caspase3 activation at 20 uM after 24 hrs by immunoblot analysis. The class given is functional, cell-based.
For experiment [11], the target named is Casein kinase II (Homo sapiens) (UniProt P67870+P68400+P19784). Nature of the experiment: Inhibition of human recombinant CK2 at 10 uM. The format is protein-complex assay.
Experiment [12] deals with Cyclin-dependent kinase 1/cyclin B1 (Homo sapiens) (UniProt P06493+P14635). The note with it: at 10 µM.
Another experiment deals with G-361. The experiment can be described thus: Cytotoxicity against human G361 cells after 72 hrs by fluoroskan ascent microplate reader analysis. The format is functional, cell-based. The settings on record: G-361, 72 h. The procedure, abridged:
as §2

Experiment [13] concerns the target T1, Retinoblastoma-associated protein (Homo sapiens) (UniProt P06400).
T1 sequence (whole entry): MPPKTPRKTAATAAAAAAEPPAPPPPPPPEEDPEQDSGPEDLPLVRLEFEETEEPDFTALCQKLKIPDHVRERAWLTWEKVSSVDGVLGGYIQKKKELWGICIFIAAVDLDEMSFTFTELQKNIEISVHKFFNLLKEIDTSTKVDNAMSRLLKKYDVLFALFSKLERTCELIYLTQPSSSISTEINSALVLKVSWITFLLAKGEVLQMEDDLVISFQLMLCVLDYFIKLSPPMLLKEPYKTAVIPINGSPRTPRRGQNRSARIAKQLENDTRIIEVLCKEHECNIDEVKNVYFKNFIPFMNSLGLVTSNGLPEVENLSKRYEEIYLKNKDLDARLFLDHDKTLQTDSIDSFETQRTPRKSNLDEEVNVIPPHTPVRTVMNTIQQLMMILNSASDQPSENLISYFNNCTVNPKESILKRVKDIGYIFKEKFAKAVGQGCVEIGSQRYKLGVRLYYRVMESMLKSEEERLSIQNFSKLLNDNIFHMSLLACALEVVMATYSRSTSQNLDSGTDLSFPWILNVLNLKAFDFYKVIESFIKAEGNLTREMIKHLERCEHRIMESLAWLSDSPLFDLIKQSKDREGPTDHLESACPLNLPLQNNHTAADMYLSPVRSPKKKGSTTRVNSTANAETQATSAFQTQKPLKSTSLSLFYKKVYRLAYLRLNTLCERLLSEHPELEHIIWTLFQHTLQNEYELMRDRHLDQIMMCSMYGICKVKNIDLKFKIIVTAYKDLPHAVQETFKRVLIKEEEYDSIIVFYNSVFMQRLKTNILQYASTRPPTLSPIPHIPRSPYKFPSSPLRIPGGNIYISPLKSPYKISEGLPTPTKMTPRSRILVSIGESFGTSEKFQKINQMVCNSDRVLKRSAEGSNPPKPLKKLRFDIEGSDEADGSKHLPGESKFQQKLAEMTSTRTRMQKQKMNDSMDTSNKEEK
Nature of the experiment: Inhibition of retinoblastoma protein in human MCF7 cells assessed as reduction of cyclin D1 level at 2.5 to 40 uM after 24 hrs by immunoblotting. The class given is cell-based. The procedure, abridged: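 Asynchronous, exponentially growing MCF-7 cells were exposed 24 h to a range of concentrations. Total lysates were made in Laemmli buffer, run on SDS-PAGE and blotted to nitrocellulose. Membranes were probed overnight at 4 °C with specific or phosphospecific antibodies (pRb S249/T252, S780, S795, S807/811), with tubulin as loading control and ECL detection.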

In experiment [14] the target is Cellular tumor antigen p53 (Homo sapiens) (UniProt P04637). Nature of the experiment: Induction of p53-dependent transcriptional activity in human ARN8 cells assessed as beta-galactosidase activity after 24 hrs by immunofluorescence assay. The format is cell-based. The procedure, abridged:
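ARN8 melanoma cells stably carrying the p53-responsive pRGCΔfoslacZ reporter were exposed to inhibitors for 24 h, permeabilized with 0.3% Triton X-100 for 15 min, and given MUG substrate (final 80 μM). Fluorescence was read at 355/460 nm after 1 h. Data are mean ± SD of three independent experiments.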

pIC50: −log10 of the molar value. Active and inactive are the calls of the source. No cut-off for these calls is given here.

Cyclin-dependent kinase 1/cyclin B1 (Homo sapiens), sequence (P06493 whole entry, looked up): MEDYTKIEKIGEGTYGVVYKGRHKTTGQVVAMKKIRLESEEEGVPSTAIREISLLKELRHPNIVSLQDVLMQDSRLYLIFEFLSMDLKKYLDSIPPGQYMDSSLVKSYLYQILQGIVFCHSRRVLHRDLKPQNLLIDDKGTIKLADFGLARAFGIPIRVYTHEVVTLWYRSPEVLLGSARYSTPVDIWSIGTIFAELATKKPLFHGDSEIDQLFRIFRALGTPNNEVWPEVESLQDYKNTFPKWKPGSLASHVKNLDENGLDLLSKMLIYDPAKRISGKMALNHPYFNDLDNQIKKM
Cyclin-dependent kinase 1/cyclin B1 (Homo sapiens), sequence (P14635 whole entry, looked up): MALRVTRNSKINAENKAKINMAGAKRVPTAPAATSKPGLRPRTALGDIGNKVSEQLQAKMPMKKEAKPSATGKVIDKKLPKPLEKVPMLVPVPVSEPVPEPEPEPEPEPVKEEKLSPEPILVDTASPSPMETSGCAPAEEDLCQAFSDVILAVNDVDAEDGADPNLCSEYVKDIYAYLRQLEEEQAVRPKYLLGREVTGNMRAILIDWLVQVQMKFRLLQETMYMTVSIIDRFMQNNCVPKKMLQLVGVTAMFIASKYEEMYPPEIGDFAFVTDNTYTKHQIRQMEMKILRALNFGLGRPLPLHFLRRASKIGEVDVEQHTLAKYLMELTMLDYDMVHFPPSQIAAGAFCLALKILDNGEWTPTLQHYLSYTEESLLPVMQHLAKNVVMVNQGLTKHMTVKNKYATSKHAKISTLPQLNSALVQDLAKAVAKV
Casein kinase I isoform alpha (Homo sapiens), sequence (P48729 2-337 limits assumed): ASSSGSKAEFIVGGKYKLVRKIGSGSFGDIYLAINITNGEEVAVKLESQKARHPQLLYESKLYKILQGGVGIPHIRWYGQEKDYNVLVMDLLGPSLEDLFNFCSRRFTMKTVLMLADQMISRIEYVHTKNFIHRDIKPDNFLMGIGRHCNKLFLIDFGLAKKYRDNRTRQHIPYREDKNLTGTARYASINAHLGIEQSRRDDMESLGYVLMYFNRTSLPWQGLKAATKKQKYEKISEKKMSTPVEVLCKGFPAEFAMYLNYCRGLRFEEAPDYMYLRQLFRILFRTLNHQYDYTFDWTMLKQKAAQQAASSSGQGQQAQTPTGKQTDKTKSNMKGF
Cellular tumor antigen p53 (Homo sapiens), sequence (P04637 whole entry, looked up): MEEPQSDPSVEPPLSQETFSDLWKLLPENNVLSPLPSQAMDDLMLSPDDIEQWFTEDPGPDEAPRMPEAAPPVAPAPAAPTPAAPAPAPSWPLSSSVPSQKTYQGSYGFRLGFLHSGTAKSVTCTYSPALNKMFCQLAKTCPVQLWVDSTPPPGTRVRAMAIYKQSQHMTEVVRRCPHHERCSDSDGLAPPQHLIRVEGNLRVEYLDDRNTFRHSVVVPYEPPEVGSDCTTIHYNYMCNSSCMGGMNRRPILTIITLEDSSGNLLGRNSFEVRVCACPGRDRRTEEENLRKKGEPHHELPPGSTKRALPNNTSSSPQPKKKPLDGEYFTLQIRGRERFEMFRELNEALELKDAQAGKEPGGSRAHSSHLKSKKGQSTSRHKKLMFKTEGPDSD
Glycogen synthase kinase-3 alpha (Homo sapiens), sequence (P49840 2-483 limits assumed): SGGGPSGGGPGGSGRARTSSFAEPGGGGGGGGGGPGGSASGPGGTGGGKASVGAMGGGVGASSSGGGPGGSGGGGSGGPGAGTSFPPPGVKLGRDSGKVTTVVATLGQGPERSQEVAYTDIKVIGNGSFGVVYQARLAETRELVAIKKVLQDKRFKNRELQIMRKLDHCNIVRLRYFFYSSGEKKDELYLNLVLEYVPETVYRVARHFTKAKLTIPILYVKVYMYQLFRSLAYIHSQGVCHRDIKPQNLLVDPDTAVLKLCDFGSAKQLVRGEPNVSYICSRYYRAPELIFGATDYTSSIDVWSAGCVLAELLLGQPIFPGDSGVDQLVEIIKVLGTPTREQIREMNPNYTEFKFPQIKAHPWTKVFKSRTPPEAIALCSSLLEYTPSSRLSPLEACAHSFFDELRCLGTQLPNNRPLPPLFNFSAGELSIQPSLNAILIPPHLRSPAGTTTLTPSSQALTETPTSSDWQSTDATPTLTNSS

As to `CC[C@H](CO)Nc1nc(NCc2ccccc2)c2[nH]nc(C(C)C)c2n1`, the inhibition – broadly, the relative decrease from the control value, in per cent – in experiment [1] is 32%; in experiment [3], 96%; in experiment [7], 7%; in [11], 19%; in experiment [12], 84%. The result in the experiment on MCF7 [2] was inactive. The pIC50 (in general, the negative decadic logarithm of the IC50, by convention in mol/L) in the experiment on HL-60 is 5.15; with U-266, 5.31; in the experiment on G-361 it was 5.32. Besides, the result in the experiment on MCF7 [4], in the experiment with MCF7 [5], in the experiment with RPMI-8226 [6], in the experiment with RPMI-8226 [8], in the experiment on RPMI-8226 [9] and in the experiment on RPMI-8226 [10] was Active. Besides, in experiment [13], the inhibition result was “Active”. Moreover, the Activity entry in experiment [14] is “Dose-dependent effect”.
